Drawing on ChEMBL document CHEMBL1156963, “Regioselective one-pot synthesis and anti-proliferative and apoptotic effects of some novel tetrazolo[1,5-a]pyrimidine derivatives” (Bioorg Med Chem, 2010), this text covers Activity, inhibition of growth and LD50 for one compound.

The source made the active and inactive calls. The rule behind the calls is not given here.

Data set [1] relates to Ehrlich. Put plainly: Induction of apoptosis in mouse EAC cells transplanted in Albino mouse assessed as increase in p53 level at 10 mg/kg, po QD for 2 weeks […] relative to control. It counts as functional, organism-based. Also on record: dose 10 mg/kg.
Data set [2] in a line: Antitumor activity against mouse EAC cells transplanted in Albino mouse assessed as decrease in EAC-aliquot volume at 10 mg/kg, po QD for 2 weeks relative to control (Rvb= 5.77+/-0.39 ml). It counts as functional, Ehrlich. The essentials: (§1)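 Female albino mice each received 0.2 ml EAC ascites intraperitoneally (stock aliquot diluted 1:50 in saline). Dosing was 10 mg/kg in 10% DMSO by gastric intubation, daily for 2 weeks from the day of inoculation, against a 10% DMSO vehicle group (12 mice per group). At the end, under ether, 0.2 ml saline was given ip and ascites aspirated 1 min later. Aliquot volume was measured. Live and dead cells were counted by trypan blue on a Neubauer haemocytometer. Mean ± SE, LSD.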

Data set [3] can be described thus: Growth inhibition of mouse EAC cells at 50 ug/ml after 2 hrs using trypan blue staining by Neubauer hemocytometry. It counts as functional. The following applies: Ehrlich, read-out: GI. The essentials: (§2)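 EAC cells at 2.5 × 10^5 cells/ml in PBS were exposed to three compound concentrations for 2 h at 37 °C in 5% CO2. An equal volume of trypan blue was then added. Stained (dead) and unstained cells were counted on a Neubauer haemocytometer, and percent dead cells was calculated per test.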

Data set [4] in a line: Growth inhibition of mouse EAC cells at 100 ug/ml after 2 hrs using trypan blue staining by Neubauer hemocytometry. It counts as functional. The conditions noted are these: Ehrlich, read-out: GI. The procedure, abridged:
as §2

Data set [5] relates to Ehrlich. Put plainly: Antitumor activity against mouse EAC cells transplanted in Albino mouse assessed as decrease in number of living cells at 10 mg/kg, po QD for 2 weeks using trypan blue staining by Neubauer hemocytometry relative to control. It counts as functional, organism-based. Set-up: dose 10 mg/kg. The procedure, abridged:
as §1

Data set [6] can be described thus: Growth inhibition of mouse EAC cells at 25 ug/ml after 2 hrs using trypan blue staining by Neubauer hemocytometry. It counts as functional. The following applies: Ehrlich, read-out: GI. The essentials: as §2
Another data set deals with HepG2. Put plainly: Cytotoxicity against human HepG2 cells after 48 hrs by sulforhodamine B assay. It counts as functional, cell-based. The procedure, abridged:
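HepG2 monolayers were treated with graded concentrations (0–100 range) for 48 h at 37 °C. Cells were then fixed and stained with sulforhodamine B, excess dye was removed with acetic acid, and bound dye was dissolved in Tris-EDTA for colorimetric reading. Survival fraction was plotted against concentration.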
Background: The SRB assay estimates cell density from bound dye.

Data set [7] in a line: Antitumor activity against mouse EAC cells transplanted in Albino mouse assessed as increase in cell mortality rate at 10 mg/kg, po QD for 2 weeks using trypan blue staining by Neubauer hemocytometry relative to control. It counts as functional, Ehrlich. The procedure, abridged:
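Female albino mice given 0.2 ml EAC (1:50 dilution in saline of aliquot from stock mice) i.p.; dosed orally by gastric intubation in 10% DMSO daily for 2 weeks from day of inoculation, vehicle controls. At end, ascites collected after 0.2 ml saline i.p. under ether; alive/dead cells counted by trypan blue exclusion, percent dead per mouse; mean ± SE, LSD test.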

Data set [8] relates to Ehrlich. Description: Antitumor activity against mouse EAC cells transplanted in Albino mouse assessed as increase in number of dead cells at 10 mg/kg, po QD for 2 weeks using trypan blue staining by Neubauer hemocytometry relative to control. Also on record: dose 10 mg/kg. It counts as functional, organism-based. The procedure, abridged: as §1
Data set [9] is described as follows: Antitumor activity against mouse EAC cells transplanted in Albino mouse assessed as increase in survival at 10 mg/kg, po QD for 2 weeks relative to control. It counts as functional, Ehrlich. The essentials: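 Female albino mice inoculated i.p. with 0.2 ml 1:50 saline-diluted EAC; oral gavage in 10% DMSO daily between 10 and 12 AM for 2 successive weeks from inoculation day; vehicle-treated controls (12 mice per group). Survival percent = survived/total animals × 100.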

Data set [10] can be described thus: Toxicity in Albino mouse assessed as mortality after 48 hrs. It counts as organism-based. The following applies: in vivo.
Data set [11] relates to Ehrlich. Description: Antitumor activity against mouse EAC cells transplanted in Albino mouse assessed as decrease in total number of cells at 10 mg/kg, po QD for 2 weeks using trypan blue staining by Neubauer hemocytometry relative to control. Also on record: dose 10 mg/kg. It counts as functional, organism-based. The essentials: as §1
The test system of data set [12] is Ehrlich. Description: Induction of apoptosis in mouse EAC cells transplanted in Albino mouse assessed as decrease in Bcl-2 level in cytoplasm of cells at 10 mg/kg, po QD for 2 weeks […] relative to control. It counts as functional, organism-based. Set-up: dose 10 mg/kg.

The LD50 is the dose expected to kill half of the subjects tested. For the compound `c1nc2nnnn2c2c1CCCC2`, the result in the data set on Ehrlich [1], in the data set on Ehrlich [5], in the data set on Ehrlich [8], in the data set on Ehrlich [11] and in the data set on Ehrlich [12] was Active. For the same compound, the Activity is 2.52 mL in data set [2], “Dose-dependent effect” in the data set with HepG2, 8.24% in data set [7] and 83.33% in data set [9]. Also, in data set [3], the inhibition of growth at 50 µg/mL came to 25%. In data set [4], the inhibition of growth at 100 µg/mL turned out to be 45%. In data set [6], the inhibition of growth at 25 µg/mL was found to be 10%. Moreover, the median lethal dose (LD50) at 48 h in data set [10] is 500 mg/kg.
